High-throughput results: PubChem, several laboratories
RAM network inh = yeast RAM network inhibition; S. cerevisiae dse1pr::URA3 reporter, 5-FOA growth OD615, 2 d; analog-sensitive cbk1-as2 kinase mutant strain; inhibition, % at 50 µM; hit rate 1.8% among 190,000;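 active = inhibition above a set limit, 3 SD over mean compound inhibition, cut at about 8.4% in these data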;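 also: inhibition rescues growth on 5-FOA so higher OD means more RAM inhibition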
Yeast lifespan up = yeast lifespan extension. S. cerevisiae growth with nicotinamide, OD615; deaD strain in restrictive glucose medium. inhibition of the nicotinamide effect, % at 10 µM. hit rate 0.68% among 130,000. AID 775;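 active = inhibition above a set limit, placed 3 SD over the median of all compounds, cut at about 26% in these data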
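Assay system: engineered S. cerevisiae DeaD replicative-lifespan strain, galactose-grown log-phase cells; medium: restrictive CSMM-D dextrose medium; also added: nicotinamide, 1.5 mM, co-present with compound; schedule: 48 h compound exposure at 30 °C, humidified; detection: absorbance at 615 nm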
Insulin prom up = MIN6 insulin promoter up-regulation; MIN6 insulin promoter-GFP reporter, high-content imaging; active compounds read high; z-score at 5 µM; hit rate 0.3% among 190,000; AID 1625;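 active = z-score above 3 at 5 µM with at least 500 cells counted in the well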
INS promoter inh = TRM-6 insulin promoter activity inhibition; TRM-6 cells, insulin promoter-eGFP reporter, imaging; reporter expression induced with tamoxifen; inhibition, % at 2 µM; hit rate 0.9% among 130,000; AID 1273;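 active = inhibition above the mean plus 3 SD, with well images judged a real hit on visual review, cut at about 60% in these data, passing the limit was not always enough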
BB579 growth dn = yeast BB579 growth reduction in restrictive medium; S. cerevisiae BB579 growth, OD615, 48 h; inhibition, % at 10 µM; hit rate 0.51% among 140,000; AID 804;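 active = inhibition above a set limit, 3 SD over the mean compound inhibition, cut at about 44% in these data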
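System: Saccharomyces cerevisiae DeaD strain BB579, replicative lifespan model yeast. Buffer or medium: restrictive glucose-based CSMM-D medium. Doses: one dose, 10 µM compound with 0.25% DMSO. Timing: 4 h preincubation and 48 h exposure at 30 °C. Detection: turbidity as optical density at 615 nm. Benchmarks: amphotericin B 10 µg/mL, positive.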
RAM 5-FOA = restores 5-FOA growth of efflux-deficient yeast | AID 1305 | 1,200 tested, under 10 active | S. cerevisiae efflux-deficient reporter strain, 5-FOA growth OD615, 2 days | shares compounds with RAM network inh | max inhibition, %; call rule not given here
Each line names hits and unclear results; the compound was inactive in the other large screens (follow-up assays come after a bar, where shown). Only some compounds are listed: those with a hit (about 3% of all), similar ones and a draw of the others.

CCOC(=O)C1=NNC2C(=O)N(Cc3ccccc3)C(=O)C12 (stereo not given)	none (no result: RAM network inh, Yeast lifespan up, INS promoter inh, BB579 growth dn)
COc1ccc(C(=O)CSc2nc(C(C)(C)C)nc3ccccc23)cc1	RAM network inh 12.9 (no result: Yeast lifespan up, INS promoter inh, BB579 growth dn) | RAM 5-FOA inactive
CCOC(=O)c1c(NC(=O)CN2CCCc3ccccc32)sc(C)c1CC	RAM network inh 15.2 | RAM 5-FOA inactive
Cn1c(=O)c(/C=C/c2ccc(F)cc2)nc2ccccc21	RAM network inh 14 (no result: Yeast lifespan up, INS promoter inh, BB579 growth dn) | RAM 5-FOA inactive
COc1cc(-c2cc(C(=O)Nc3ccc(S(=O)(=O)NCc4ccco4)cc3)c3ccccc3n2)cc(OC)c1OC	RAM network inh 13 | RAM 5-FOA inactive
CCCc1nn(C)c(C(=O)Nc2ccc(C(C)(C)C)cc2)c1Cl	RAM network inh 13 | RAM 5-FOA inactive
COC(=O)c1ccc(NC(=S)Nc2ccccc2)cc1	none
Cc1ccc(N2C(=O)CS/C2=C(\C(Cl)=C(Cl)Cl)[N+](=O)[O-])cc1	none
Cc1ccccc1Nc1cccc2nonc12	none
CCN(CC)S(=O)(=O)c1cccc(-c2nnc(SCc3nc4ccccc4s3)o2)c1	RAM network inh 15.3, INS promoter inh 86.7 (no result: Insulin prom up) | RAM 5-FOA inactive
NC(N)=N/N=C/c1ccc(OCc2ccccc2)cc1	none
COC(=O)[C@H](Cc1ccccc1)NC(=O)N1CCN(c2ccccc2)CC1	none (no result: RAM network inh, Yeast lifespan up, INS promoter inh, BB579 growth dn)
CCCCOC(=O)c1ccc(NC(=S)NC(=O)c2c(Cl)cnn2C)cc1	RAM network inh 16 (no result: Insulin prom up) | RAM 5-FOA inactive
CSc1nc(Cl)c(Cc2ccc(OC(C)C)cc2)c(N2CCOCC2)n1	RAM network inh 12.2 (no result: INS promoter inh) | RAM 5-FOA inactive
COc1ccc(OC(=O)c2cnc3n(c2=O)CCS3)cc1	none (no result: RAM network inh, Yeast lifespan up, INS promoter inh, BB579 growth dn)
CC1CCc2nc(NC(=O)Nc3ccc4c(c3)OCO4)sc2C1 (stereo not given)	RAM network inh 22.8 (no result: INS promoter inh) | RAM 5-FOA inactive
CC1=NN(c2nc(-c3ccc(C)cc3)cs2)C(=O)C1N=Nc1ccc(C(N)=O)cc1 (stereo not given)	RAM network inh 12 (no result: Yeast lifespan up, BB579 growth dn) | RAM 5-FOA inactive
CCc1ccccc1NC(=O)COc1cccc2ccc(C)nc12	none
CC(C)Oc1ccccc1OCCCCn1cnc2ccccc2c1=O	RAM network inh 14 (no result: Yeast lifespan up, INS promoter inh, BB579 growth dn) | RAM 5-FOA inactive
COc1cccc(OC)c1C1=NC(C)(C)CO1	none (no result: RAM network inh, Yeast lifespan up, INS promoter inh, BB579 growth dn)
Cc1ccc(S(=O)(=O)N(C)C)cc1NC(=O)COC(=O)CCC(=O)c1ccc(F)cc1	none (no result: INS promoter inh)
O=c1[nH][nH]c(=O)n1-c1ccccc1	none (no result: Yeast lifespan up, INS promoter inh, BB579 growth dn)
COc1ccccc1-c1cc(C(F)(F)F)nc(N2CCN(c3ccccc3)CC2)n1	RAM network inh 13 | RAM 5-FOA inactive
Cc1nc(N2CCCCC2)nc(N2CCCCC2)c1C=O	none (no result: Yeast lifespan up, INS promoter inh, BB579 growth dn)
COc1cccc(/C=C(/C(=O)OCC(=O)NC2CCCCCCC2)c2ccccc2)c1	RAM network inh 12.6 (no result: INS promoter inh) | RAM 5-FOA inactive
CCN(CC)S(=O)(=O)c1cccc(-c2nnc(SCCCC(=O)c3ccccc3)o2)c1	RAM network inh 11.8 (no result: INS promoter inh) | RAM 5-FOA inactive
CC(C)CSc1nc(N2CCOCC2)c2c(c1C#N)CC(C)(C)SC2	RAM network inh 22 | RAM 5-FOA inactive
Cc1cc(O)ccc1C1(c2ccc(O)cc2C)OC(=O)c2ccccc21	none (no result: Yeast lifespan up, Insulin prom up)
CCOc1ccc2noc3c2c1C(=O)c1ccccc1-3	none
Cc1cc(SC(C)C(=O)Nc2ncc(Cl)cc2Cl)nc2ccccc12 (stereo not given)	RAM network inh 12.4 | RAM 5-FOA inactive
CN(C)C(=O)CCSc1nnc(-c2ccncc2)o1	none (no result: Yeast lifespan up, BB579 growth dn)
O=C(/C=C/c1cccc([N+](=O)[O-])c1)n1cnc2ccccc21	none (no result: Yeast lifespan up, BB579 growth dn)
COc1ccc(C(=O)c2ccc(OC)c3cccc(O)c23)cc1OC	none
C=CCSc1nc(-c2ccc(OC)cc2)c(C#N)c(=O)n1CC=C	RAM network inh 11.9 (no result: Yeast lifespan up, INS promoter inh, BB579 growth dn) | RAM 5-FOA inactive
Cn1c(CN2CCCC2)nc2cc(NC(=O)c3cccs3)ccc21	none
O=C(N/N=C/c1cccc([N+](=O)[O-])c1)C1CC(=O)N(c2ccc(F)cc2)C1 (stereo not given)	none (no result: INS promoter inh)
CCCCCCN(C(=O)CCCCCN1C(=O)NC(c2ccc(-c3ccccc3)cc2)C(C(=O)OCc2ccccc2)=C1C)C(C(=O)NCCCC)c1ccc(OCC(=O)OC)cc1 (stereo not given)	RAM network inh 13 | RAM 5-FOA inactive
CCOC(=O)c1c(NC(=O)CN2CCCc3ccccc32)sc(C)c1C	RAM network inh 13.6 | RAM 5-FOA inactive
CCN(CC)S(=O)(=O)c1cccc(-c2nnc(SCCCC(=O)c3ccc(F)cc3)o2)c1	RAM network inh 13.1 (no result: INS promoter inh) | RAM 5-FOA inactive
Cc1ccc(S(=O)(=O)N(CC(=O)Nc2ccccc2C(=O)O)c2cccc(Cl)c2C)cc1	RAM network inh 14 | RAM 5-FOA inactive
Cc1ccc(NC2=Nc3ccccc3N3C2=Nc2c(c(C)nn2-c2ccccc2)C3c2ccc(O)c(O)c2)cc1 (stereo not given)	RAM network inh 11 | RAM 5-FOA inactive
Cc1cccc(NC2=Nc3ccccc3N3C2=Nc2c(c(C)nn2-c2ccccc2)C3c2ccc(O)c(O)c2)c1 (stereo not given)	RAM network inh 12 | RAM 5-FOA inactive
CCCCc1ccc(N=N/C(C(=O)Nc2ccccc2OC)=C(/C)O)cc1	RAM network inh 20 (no result: INS promoter inh) | RAM 5-FOA inactive
Cc1cccc(N(CC(=O)Nc2ccccc2-c2ccccc2)S(=O)(=O)c2ccccc2)c1C	none (no result: INS promoter inh)
COc1ccc(NS(=O)(=O)c2cc(NC(=O)CCSc3ccccc3)ccc2OC)cc1	none
CC(C(=O)Nc1cccnc1)n1cc([N+](=O)[O-])cn1 (stereo not given)	none (no result: Yeast lifespan up, INS promoter inh, BB579 growth dn)
O=C(Nc1ccc(C2=NCCN2)cc1)c1ccc(C(=O)Nc2ccc(C3=NCCN3)cc2)c([N+](=O)[O-])c1	none (no result: RAM network inh, Yeast lifespan up, INS promoter inh, BB579 growth dn)
COc1ccccc1-n1cnc2c(c1=O)c1nc3ccccc3nc1n2-c1ccc(C)cc1	RAM network inh 11 | RAM 5-FOA inactive
COc1ccc(C(=O)/C(C#N)=N/Nc2ccc([N+](=O)[O-])cc2)cc1	none (no result: Yeast lifespan up, INS promoter inh, BB579 growth dn)
Clc1ccc(CSc2nnc(/C=C/c3ccccc3)o2)cc1	RAM network inh 13 | RAM 5-FOA inactive
COc1ccc(OC)c(NC(=O)C(Sc2ccccc2)c2ccccc2)c1 (stereo not given)	RAM network inh 14 | RAM 5-FOA inactive
CCCCOC(=O)c1ccc(NC(=O)/C=C/c2cccs2)cc1	RAM network inh 15 (no result: INS promoter inh) | RAM 5-FOA inactive
COc1cc(C(=O)Nc2cc(-c3nc4cc(C)ccc4o3)ccc2C)cc(OC)c1OC	none
COc1ccc(CC(=O)Nc2cc3oc4ccccc4c3cc2OC)cc1	RAM network inh 12 (no result: INS promoter inh) | RAM 5-FOA inactive
COC(=O)CSc1nc(C)cc(C(F)(F)F)c1C#N	none
Cc1onc(-c2ccccc2Cl)c1C(=O)Nc1ccc(-c2cn3cccnc3n2)cc1	none
Cc1cccc(-c2nnc(SCC(=O)Nc3ncccn3)n2C)c1	none (no result: Yeast lifespan up, BB579 growth dn)
O=C(CCc1ccc(S(=O)(=O)NC2CCCCC2)cc1)Nc1ccccc1	none
